A short description of assay [1]: nonspecific flux increase, KCNQ1-free cells – parental CHO cells, counter-screen for KCNQ1 potentiator project (AID 493006;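 active = duplicate-averaged activation above buffer control mean plus 5 SD of those controls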). The settings on record: parental CHO-K1 cells, FluxOR thallium flux, at 10 µM; active compounds read high. Summed up:
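Test system: parental CHO-K1 cells, FluxOR dye-loaded / Probe or stimulus: potassium plus thallium depolarizing stimulus, 5x stock 12.5 mM K2SO4, Tl2SO4 / Timing: overnight 37 °C plating, 90 min dye, 20 min dark compound / Measured by: kinetic thallium-flux fluorescence / Read-out: max-minus-min fluorescence over baseline, percent of buffer-to-R-L3 span / Benchmarks: buffer and R-L3 controls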
Background: A counterscreen serves to expose hits that act by an unwanted route or on another target.

In assay [2] the target is Potassium voltage-gated channel subfamily KQT member 1 (Homo sapiens) (UniProt P51787). Put plainly: enhancement of KCNQ1 channel thallium flux – FluxOR thallium flux, CHO cells, duplicates, confirmation (AID 493007).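 As to outcome: cells depolarized by a potassium plus thallium sulfate stimulus after compound.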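 As to potentiation: 0% = buffer-only wells and 100% = R-L3 activator control.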 The settings on record: KCNQ1 cell line, FluxOR thallium flux fluorescence, at 10 µM; active compounds read high, % of reference activator effect, buffer zero. Summed up:
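Assay system: CHO cells carrying KCNQ1 | Controls: Buffer and R-L3 controls | Schedule: FluxOR dye loading 90 min, compound exposure 20 min, room temperature | Read-out: Baseline-normalized fluorescence change, percent of buffer-to-R-L3 range | Replicates: Each compound tested in duplicate | Technique: Kinetic thallium influx fluorescence with FluxOR dye, 10 s baseline, 110 s post-stimulus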

In assay [3] the target is Potassium voltage-gated channel subfamily KQT member 2 (Rattus norvegicus) (UniProt O88943). Put plainly: KCNQ2 thallium flux enhancement – KCNQ2-CHO-K1 cells, selectivity assay for KCNQ1 potentiator project (AID 493009;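 active = mean duplicate potentiation above the buffer control mean plus 5 SD of buffer wells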;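 also: assay conditions were tuned for KCNQ1 rather than KCNQ2 modulators; signal is max minus min fluorescence divided by baseline after thallium stimulus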). The settings on record: FluxOR thallium flux fluorescence, at 10 µM; active compounds read high, scaled: buffer 0, activator control 100.
Assay [4] concerns the target Potassium voltage-gated channel subfamily KQT member 1 (Homo sapiens) (UniProt P51787). Briefly: KCNQ1 activators by electrophysiology – IonWorks patch clamp, KCNQ1-CHO cells, orthogonal assay for KCNQ1 potentiator project, confirmation (AID 493184;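 active = current rise at least 3 SD above the untreated control mean in each of two repeat wells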;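 as to current potentiation: percent change of the same well's current before compound addition so 0% = no change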). As to conditions: automated patch clamp current, at 10 µM; active compounds read high. Summed up: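 Material: KCNQ1-expressing CHO cells; doses: 10 µM final, single point; probe or stimulus: voltage step from -90 mV holding to +40 mV, 2,000 ms; signal: automated voltage clamp, amphotericin B perforated patch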
(In general: Patch clamp records ionic current or voltage across a cell membrane.)

The target in assay [5] is Potassium voltage-gated channel subfamily E member 1 (Homo sapiens) + Potassium voltage-gated channel subfamily KQT member 1 (Homo sapiens) (UniProt P15382+P51787). Briefly: KCNQ1-E1 channel activation – thallium flux, CHO-K1 KCNQ1/E1 cells, selectivity assay for KCNQ1 potentiator project, confirmation (AID 493186;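 active = mean duplicate activation above the buffer control mean plus 5 SD of those controls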). The settings on record: FluxOR thallium flux, at 10 µM; active compounds read high. Summed up:
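Test system: CHO-K1 cells with KCNQ1/E1. Times: 90-min dye loading then 20-min compound exposure, both at room temperature. Measured by: kinetic FluxOR thallium-flux fluorescence, 10 s baseline plus 110 s after stimulus. Repeats: duplicate wells per compound.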

Calls of active or inactive are those of the source.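 The calls were made as follows, unless noted: active = potentiation averaged over duplicate wells exceeding buffer-only control mean by more than 3 SD; inactive = the rest.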

Chain of Potassium voltage-gated channel subfamily KQT member 2 (Rattus norvegicus) (O88943 whole entry, looked up): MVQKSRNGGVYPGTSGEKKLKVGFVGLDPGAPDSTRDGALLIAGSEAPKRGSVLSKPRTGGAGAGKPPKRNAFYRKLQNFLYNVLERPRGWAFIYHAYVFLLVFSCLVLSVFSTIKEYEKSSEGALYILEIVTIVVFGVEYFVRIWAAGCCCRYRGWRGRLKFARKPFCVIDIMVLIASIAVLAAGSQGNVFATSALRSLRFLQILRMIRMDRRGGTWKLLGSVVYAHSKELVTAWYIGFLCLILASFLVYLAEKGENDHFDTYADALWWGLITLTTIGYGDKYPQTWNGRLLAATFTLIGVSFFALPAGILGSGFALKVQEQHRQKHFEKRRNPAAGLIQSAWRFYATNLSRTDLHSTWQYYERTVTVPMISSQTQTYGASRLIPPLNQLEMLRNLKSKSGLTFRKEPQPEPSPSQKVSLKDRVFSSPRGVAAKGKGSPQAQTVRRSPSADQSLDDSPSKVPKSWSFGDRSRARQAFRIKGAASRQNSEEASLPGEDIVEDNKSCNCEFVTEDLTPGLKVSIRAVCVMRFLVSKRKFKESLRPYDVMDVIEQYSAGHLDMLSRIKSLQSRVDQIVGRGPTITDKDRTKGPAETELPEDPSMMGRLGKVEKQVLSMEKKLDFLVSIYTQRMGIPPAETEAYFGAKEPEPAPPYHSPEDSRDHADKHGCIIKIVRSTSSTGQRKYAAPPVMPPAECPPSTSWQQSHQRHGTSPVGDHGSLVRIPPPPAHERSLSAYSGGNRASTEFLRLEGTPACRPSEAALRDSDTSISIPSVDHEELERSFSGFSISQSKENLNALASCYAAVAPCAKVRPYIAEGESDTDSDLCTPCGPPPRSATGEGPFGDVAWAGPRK
Chain of Potassium voltage-gated channel subfamily KQT member 1 (Homo sapiens) (P51787 whole entry, looked up): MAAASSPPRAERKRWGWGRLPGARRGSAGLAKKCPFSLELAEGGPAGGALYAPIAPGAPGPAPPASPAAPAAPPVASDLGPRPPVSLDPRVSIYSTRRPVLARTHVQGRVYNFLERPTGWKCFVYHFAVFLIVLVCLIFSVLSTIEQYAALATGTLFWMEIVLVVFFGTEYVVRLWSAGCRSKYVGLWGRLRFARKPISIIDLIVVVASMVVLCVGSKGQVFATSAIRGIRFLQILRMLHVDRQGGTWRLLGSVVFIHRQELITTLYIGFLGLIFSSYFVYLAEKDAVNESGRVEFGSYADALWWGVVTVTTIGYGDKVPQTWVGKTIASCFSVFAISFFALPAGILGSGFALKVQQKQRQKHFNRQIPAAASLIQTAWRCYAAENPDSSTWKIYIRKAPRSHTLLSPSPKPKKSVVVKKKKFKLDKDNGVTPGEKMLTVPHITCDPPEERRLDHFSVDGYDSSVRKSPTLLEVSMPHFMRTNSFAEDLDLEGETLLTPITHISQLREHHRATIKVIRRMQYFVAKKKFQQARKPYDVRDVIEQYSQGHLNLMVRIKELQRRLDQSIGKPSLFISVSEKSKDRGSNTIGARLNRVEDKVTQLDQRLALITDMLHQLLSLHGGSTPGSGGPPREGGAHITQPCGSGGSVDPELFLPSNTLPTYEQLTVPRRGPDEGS
Chain of Potassium voltage-gated channel subfamily E member 1 (Homo sapiens) + Potassium voltage-gated channel subfamily KQT member 1 (Homo sapiens) (P51787 whole entry, looked up): as the sequence (P51787 whole entry, looked up) above

Regarding `CCOC(=O)c1cccc(NC(=O)CCc2nnc3ccc(N4CCCCC4)nn23)c1`, the outcome in assay [1], in assay [2], in assay [3], in assay [4] and in assay [5] was inactive.
As to `O=C(CSc1nnc(-c2ccco2)o1)Nc1cccc([N+](=O)[O-])c1`, the result in assay [1], in assay [2], in assay [3], in assay [4] and in assay [5] was inactive.
Turning to `O=C(CN(CCO)c1ccccc1)Nc1cccc(S(=O)(=O)N2CCCC2)c1`, the outcome in assay [1], in assay [3], in assay [4] and in assay [5] was inactive. Besides, the potentiation in assay [2] was 22.5% (active).
Take `Cc1ccc(S(=O)(=O)N2CCN(C(=O)c3ccc(Br)o3)CC2)c(C)c1`: the result in assay [1], in assay [2], in assay [3], in assay [4] and in assay [5] was inactive.
Consider `COc1cc(C(=O)CCN2CCC(c3ccccc3)C2)cc(OC)c1OC` (stereo not given), for which the result in assay [1], in assay [2], in assay [3], in assay [4] and in assay [5] was inactive.
`CC1CC(=S)Nc2ccccc2N1C(=O)Nc1ccccc1` (stereo not given): the result in assay [1], in assay [2], in assay [3], in assay [4] and in assay [5] was inactive.
Turning to `CCN1CCN(c2ccc(S(=O)(=O)N3CCCC3)cn2)CC1`, the outcome in assay [1], in assay [2], in assay [3], in assay [4] and in assay [5] was inactive.
On to `Cc1cc(C(=O)NCc2ccc(S(N)(=O)=O)cc2)ccc1[N+](=O)[O-]`, for which the outcome in assay [1], in assay [2], in assay [3], in assay [4] and in assay [5] was inactive.
`COCCOC(=O)/C(=C/c1ccc(OC(=O)c2ccccc2)cc1)C(C)=O`: the result in assay [1], in assay [2], in assay [3], in assay [4] and in assay [5] was inactive.
For the molecule `Cc1cccc(N2CCN(C(=O)Cn3sc4nc(C)cc(C)c4c3=O)CC2C)c1` (stereo not given), the outcome in assay [1], in assay [2], in assay [3], in assay [4] and in assay [5] was inactive.
For the molecule `O=C(NCCCN1CCCC1)c1ccc2c(c1)N(Cc1ccccc1)CCS2`, the result in assay [1], in assay [2], in assay [3], in assay [4] and in assay [5] was inactive.
As to `Cc1cccc2sc(N(CCCN(C)C)C(=O)c3ccc4ncsc4c3)nc12`, the outcome in assay [1], in assay [2], in assay [3], in assay [4] and in assay [5] was inactive.
`O=c1cc(-c2ccccc2)nc2cc(-c3ccco3)[nH]n12`: the outcome in assay [1], in assay [2], in assay [3], in assay [4] and in assay [5] was inactive.
For `Cc1ccc(-n2c(C)cc(/C=N/NC(=O)c3ccncc3)c2C)c(C)c1`, the result in assay [1], in assay [2], in assay [3], in assay [4] and in assay [5] was inactive.
Take `O=C(NC(=S)Nc1ccccc1N1CCCC1)c1ccc(-c2cccc([N+](=O)[O-])c2)o1`: the outcome in assay [1], in assay [2], in assay [3], in assay [4] and in assay [5] was inactive.
Consider `CC(C)(C)c1ccc(-n2nc(C#N)c(Cl)cc2=O)cc1`, for which the outcome in assay [1], in assay [2], in assay [3], in assay [4] and in assay [5] was inactive.
For `Oc1c(N=NC(=S)Nc2ccccc2F)c2ccccc2n1Cc1ccc(Cl)cc1`, the result in assay [1], in assay [2], in assay [3], in assay [4] and in assay [5] was inactive.
Turning to `CNC(=O)CC1C(=O)N(c2ccc(Cl)cc2)C(=S)N1CCc1ccc(OC)c(OC)c1` (stereo not given), the outcome in assay [1], in assay [2], in assay [3], in assay [4] and in assay [5] was inactive.
As for `O=C(Nc1ccc(N2CCCC(O)C2)cc1)c1snc2c(=O)[nH]cnc12` (stereo not given), the result in assay [1], in assay [2], in assay [3], in assay [4] and in assay [5] was inactive.
For `S=c1[nH]nc(-c2cccs2)n1/N=C/c1cn(-c2ccccc2)nc1-c1ccccc1`, the outcome in assay [1], in assay [3], in assay [4] and in assay [5] was inactive. For the same molecule, the potentiation in assay [2] is 22% (active).
Turning to `Cc1ccc(NC(=S)NC(=O)c2ccc(-c3ccccc3)cc2)c(C)c1`, the outcome in assay [1], in assay [2], in assay [3], in assay [4] and in assay [5] was inactive.
Regarding `Cc1cc(/C=N/n2cnnc2)c(C)n1-c1ccc(Cl)cc1Cl`, the outcome in assay [1], in assay [2], in assay [3] and in assay [5] was inactive. In assay [4], the current potentiation is 28.9% (active).
Take `Oc1c(N=NC(=S)Nc2ccccc2F)c2ccccc2n1Cc1cccc(Cl)c1`: the outcome in assay [1], in assay [2], in assay [3], in assay [4] and in assay [5] was inactive.
Take `Cc1ccc(C(=O)C2=C(O)C(=O)N(CCCN3CCOCC3)C23C(=O)N(C)c2ccccc23)o1` (stereo not given): the outcome in assay [1], in assay [2], in assay [3], in assay [4] and in assay [5] was inactive.
Take `Cc1ccc(CNc2nc3c([nH]2)c(=O)n(C)c(=O)n3C)cc1`: the outcome in assay [1], in assay [2], in assay [3], in assay [4] and in assay [5] was inactive.
For `COC(=O)c1ccccc1NC(=S)NC(=O)c1ccc(C)cc1`, the result in assay [1], in assay [2], in assay [3], in assay [4] and in assay [5] was inactive.
For the molecule `Cc1ccc(OCC(=O)NNC(=S)NC(=O)C2CCCCC2)c(C)c1`, the result in assay [1], in assay [3], in assay [4] and in assay [5] was inactive. In assay [2], the potentiation was 26.5% (active).
For the molecule `O=C(CSc1ccccn1)N1CCN(S(=O)(=O)c2ccc(Cl)cc2)CC1`, the outcome in assay [1], in assay [2], in assay [3], in assay [4] and in assay [5] was inactive.
Take `O=C(NCC1CCCO1)c1cccc(Oc2ccccc2)c1` (stereo not given): the outcome in assay [1], in assay [2], in assay [3], in assay [4] and in assay [5] was inactive.
Regarding `O=C(NC(=S)Nc1ccc(CN2CCOCC2)cc1)c1ccc(-c2cccc(Cl)c2)o1`, the outcome in assay [1], in assay [4] and in assay [5] was inactive. Besides, the potentiation is 64% (active) in assay [2] and 144% (active) in assay [3].
